Values after ≈ are worked out from the molar mass of the structure shown.
Legend:
Staphylococcus = test: Antibacterial activity against methicillin-susceptible coagulase-negative unspeciated Staphylococcus clinical isolate by broth microdilution method; type: functional
Procedure, shortened: (§1)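 MICs by CLSI broth microdilution in frozen trays pre-loaded with serial dilutions of each agent. Quality-control strains run in parallel: E. faecalis ATCC 29212 and ATCC 51299, S. aureus ATCC 29213, S. pneumoniae ATCC 49619. Comparator susceptibility categories follow CLSI breakpoints. Methicillin resistance in staphylococci assigned from the oxacillin MIC.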

Enterococcus faecalis [1] = test: Antibacterial activity against linezolid/daptomycin-nonsusceptible vancomycin-susceptible Enterococcus faecalis clinical isolate by broth microdilution method; type: functional; procedure, shortened: as §1
Streptococcus pneumoniae = test: Antibacterial activity against penicillin susceptible Streptococcus pneumoniae clinical isolate by broth microdilution method; type: functional; procedure, shortened: as §1
Enterococcus faecalis [2] = test: Antibacterial activity against vancomycin-susceptible Enterococcus faecalis clinical isolate by broth microdilution method; type: functional; procedure, shortened: as §1
Enterococcus faecium [3] = test: Antibacterial activity against linezolid/daptomycin-nonsusceptible vancomycin-susceptible Enterococcus faecium clinical isolate by broth microdilution method; type: functional; procedure, shortened: as §1
Enterococcus faecium [4] = test: Antibacterial activity against linezolid/daptomycin-nonsusceptible vancomycin-resistant Enterococcus faecium clinical isolate by broth microdilution method; type: functional; procedure, shortened: as §1
Staphylococcus aureus [5] = test: Antibacterial activity against daptomycin-nonsusceptible Staphylococcus aureus isolate 1171055 by broth microdilution method; type: functional; procedure, shortened: as §1
[6] = tested on: Staphylococcus epidermidis; test: Antibacterial activity against methicillin-resistant coagulase-negative Staphylococcus epidermidis clinical isolate by broth microdilution method; type: functional; procedure, shortened: as §1
Staphylococcus aureus [7] = test: Antibacterial activity against vancomycin-intermediate methicillin-resistant Staphylococcus aureus NRS118 by broth microdilution method; type: functional
Procedure, shortened: (§2)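 VISA and VRSA strains from the NARSA repository were tested separately from the surveillance isolates. MICs by CLSI broth microdilution in frozen trays with serial dilutions. Quality-control strains run in parallel. Susceptibility categories follow CLSI breakpoints, and methicillin resistance was assigned from the oxacillin MIC.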

Enterococcus faecium [8] = test: Antibacterial activity against vancomycin- and teichoplanin-nonsusceptible Enterococcus faecium clinical isolate by broth microdilution method; type: functional; procedure, shortened: as §1
Staphylococcus aureus [9] = test: Antibacterial activity against methicillin-susceptible Staphylococcus aureus clinical isolate by broth microdilution method; type: functional; procedure, shortened: as §1
[10] = Antibacterial activity against Streptococcus sp. Group G clinical isolate by broth microdilution method; type: functional
Procedure, shortened: (§3)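 MIC by CLSI broth microdilution in frozen microtiter trays holding serial dilutions of each agent, prepared from standard laboratory powders. E. faecalis ATCC 29212 and ATCC 51299, S. aureus ATCC 29213 and S. pneumoniae ATCC 49619 run in parallel as quality-control strains. Comparator susceptibility interpreted with CLSI breakpoints.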

Staphylococcus aureus [11] = test: Antibacterial activity against vancomycin-intermediate methicillin-susceptible Staphylococcus aureus NRS56 by broth microdilution method; type: functional; procedure, shortened: as §2
Staphylococcus aureus [12] = test: Antibacterial activity against daptomycin-nonsusceptible Staphylococcus aureus isolate 1171063 by broth microdilution method; type: functional; procedure, shortened: as §1
Staphylococcus aureus [13] = test: Antibacterial activity against vancomycin-intermediate methicillin-resistant Staphylococcus aureus NRS12 by broth microdilution method; type: functional; procedure, shortened: as §2
Staphylococcus warneri [14] = test: Antibacterial activity against methicillin-resistant coagulase-negative Staphylococcus warneri clinical isolate by broth microdilution method; type: functional; procedure, shortened: as §1
[15] = Antibacterial activity against Streptococcus sp. Group C clinical isolate by broth microdilution method; type: functional; procedure, shortened: as §3
Enterococcus = test: Antibacterial activity against vancomycin-susceptible Enterococcus; type: functional; procedure, shortened: as §3
Staphylococcus aureus [16] = test: Antibacterial activity against vancomycin-, methicillin-resistant Staphylococcus aureus VRS2 by broth microdilution method; type: functional; procedure, shortened: as §2
Staphylococcus aureus [17] = test: Antibacterial activity against vancomycin-intermediate methicillin-resistant Staphylococcus aureus NRS74 by broth microdilution method; type: functional; procedure, shortened: as §2
Streptococcus agalactiae = test: Antibacterial activity against Streptococcus agalactiae clinical isolate by broth microdilution method; type: functional; procedure, shortened: as §3
Staphylococcus warneri [18] = test: Antibacterial activity against methicillin-susceptible coagulase-negative Staphylococcus warneri clinical isolate by broth microdilution method; type: functional; procedure, shortened: as §1
Staphylococcus cohnii = test: Antibacterial activity against methicillin-susceptible coagulase-negative Staphylococcus cohnii clinical isolate by broth microdilution method; type: functional; procedure, shortened: as §1
Staphylococcus aureus [19] = test: Antibacterial activity against daptomycin-nonsusceptible Staphylococcus aureus isolate 1176127 by broth microdilution method; type: functional; procedure, shortened: as §1
Staphylococcus aureus [20] = test: Antibacterial activity against vancomycin-intermediate methicillin-resistant Staphylococcus aureus NRS1 by broth microdilution method; type: functional; procedure, shortened: as §2
Staphylococcus aureus [21] = test: Antibacterial activity against daptomycin-nonsusceptible Staphylococcus aureus isolate 1285404 by broth microdilution method

## CCCCCCCCCCNCCN[C@@]1(C)C[C@H](O[C@H]2[C@H](Oc3c4cc5cc3Oc3ccc(cc3Cl)[C@@H](O)[C@@H](NC(=O)[C@@H](CC(C)C)NC)C(=O)N[C@@H](CC(N)=O)C(=O)N[C@H]5C(=O)N[C@H]3C(=O)N[C@H](C(=O)N[C@H](C(=O)O)c5cc(O)c(CNCP(=O)(O)O)c(O)c5-c5cc3ccc5O)[C@H](O)c3ccc(c(Cl)c3)O4)O[C@H](CO)[C@@H](O)[C@@H]2O)O[C@@H](C)[C@H]1O [TELAVANCIN]
Staphylococcus
  MIC50: 0.25 µg/mL (≈ 0.142 µM)
  MIC90: 0.5 µg/mL (≈ 0.285 µM)
Enterococcus faecalis [1]
  MIC: 1 µg/mL (≈ 0.57 µM)
Streptococcus pneumoniae
  MIC50: 0.015 µg/mL (≈ 0.00854 µM)
  MIC90: 0.03 µg/mL (≈ 0.0171 µM)
Enterococcus faecalis [2]
  MIC50: 0.5 µg/mL (≈ 0.285 µM)
  MIC90: 1 µg/mL (≈ 0.57 µM)
Enterococcus faecium [3]
  MIC: 0.06 µg/mL (≈ 0.0342 µM)
Enterococcus faecium [4]
  MIC: 2 µg/mL (≈ 1.14 µM)
Staphylococcus aureus [5]
  MIC: 0.5 µg/mL (≈ 0.285 µM)
[6]
  MIC50: 0.25 µg/mL (≈ 0.142 µM)
  MIC90: 0.5 µg/mL (≈ 0.285 µM)
Staphylococcus aureus [7]
  MIC: 0.5 µg/mL (≈ 0.285 µM)
Enterococcus faecium [8]
  MIC50: 4 µg/mL (≈ 2.28 µM)
  MIC90: 8 µg/mL (≈ 4.56 µM)
Staphylococcus aureus [9]
  MIC50: 0.25 µg/mL (≈ 0.142 µM)
  MIC90: 0.5 µg/mL (≈ 0.285 µM)
[10]
  MIC: 0.03 µg/mL (≈ 0.0171 µM)
  MIC50: 0.03 µg/mL (≈ 0.0171 µM)
  MIC90: 0.06 µg/mL (≈ 0.0342 µM)
Staphylococcus aureus [11]
  MIC: 1 µg/mL (≈ 0.57 µM)
Staphylococcus aureus [12]
  MIC: 0.5 µg/mL (≈ 0.285 µM)
Staphylococcus aureus [13]
  MIC: 0.5 µg/mL (≈ 0.285 µM)
Staphylococcus warneri [14]
  MIC50: 0.25 µg/mL (≈ 0.142 µM)
  MIC90: 0.5 µg/mL (≈ 0.285 µM)
[15]
  MIC: 0.03 µg/mL (≈ 0.0171 µM)
  MIC50: 0.03 µg/mL (≈ 0.0171 µM)
  MIC90: 0.06 µg/mL (≈ 0.0342 µM)
Enterococcus
  MIC90: 1 µg/mL (≈ 0.57 µM)
Staphylococcus aureus [16]
  MIC: 1 µg/mL (≈ 0.57 µM)
Staphylococcus aureus [17]
  MIC: 1 µg/mL (≈ 0.57 µM)
Streptococcus agalactiae
  MIC50: 0.06 µg/mL (≈ 0.0342 µM)
  MIC90: 0.06 µg/mL (≈ 0.0342 µM)
Staphylococcus warneri [18]
  MIC50: 0.25 µg/mL (≈ 0.142 µM)
  MIC90: 0.5 µg/mL (≈ 0.285 µM)
Staphylococcus cohnii
  MIC50: 0.25 µg/mL (≈ 0.142 µM)
  MIC90: 0.5 µg/mL (≈ 0.285 µM)
Staphylococcus aureus [19]
  MIC: 0.5 µg/mL (≈ 0.285 µM)
Staphylococcus aureus [20]
  MIC: 0.5 µg/mL (≈ 0.285 µM)
Staphylococcus aureus [21]
  MIC: 0.25 µg/mL (≈ 0.142 µM)

## CN[C@H](CC(C)C)C(=O)N[C@H]1C(=O)N[C@@H](CC(N)=O)C(=O)N[C@H]2C(=O)N[C@H]3C(=O)N[C@H](C(=O)N[C@H](C(=O)O)c4cc(O)cc(O)c4-c4cc3ccc4O)[C@H](O)c3ccc(c(Cl)c3)Oc3cc2cc(c3O[C@@H]2O[C@H](CO)[C@@H](O)[C@H](O)[C@H]2O[C@H]2C[C@](C)(N)[C@H](O)[C@H](C)O2)Oc2ccc(cc2Cl)[C@H]1O [VANCOMYCIN]
Staphylococcus
  MIC50: 1 µg/mL (≈ 0.69 µM)
  MIC90: 2 µg/mL (≈ 1.38 µM)
Streptococcus pneumoniae
  MIC50: 0.25 µg/mL (≈ 0.173 µM)
  MIC90: 0.5 µg/mL (≈ 0.345 µM)
Enterococcus faecalis [2]
  MIC50: 1 µg/mL (≈ 0.69 µM)
  MIC90: 2 µg/mL (≈ 1.38 µM)
[6]
  MIC50: 2 µg/mL (≈ 1.38 µM)
  MIC90: 2 µg/mL (≈ 1.38 µM)
Enterococcus faecium [8]
  MIC50: 512 µg/mL (≈ 353 µM)
  MIC90: 512 µg/mL (≈ 353 µM)
Staphylococcus aureus [9]
  MIC50: 1 µg/mL (≈ 0.69 µM)
  MIC90: 1 µg/mL (≈ 0.69 µM)
[10]
  MIC: 0.25 µg/mL (≈ 0.173 µM)
  MIC50: 0.25 µg/mL (≈ 0.173 µM)
  MIC90: 0.5 µg/mL (≈ 0.345 µM)
Staphylococcus warneri [14]
  MIC50: 2 µg/mL (≈ 1.38 µM)
  MIC90: 2 µg/mL (≈ 1.38 µM)
[15]
  MIC: 0.25 µg/mL (≈ 0.173 µM)
  MIC50: 0.25 µg/mL (≈ 0.173 µM)
  MIC90: 0.5 µg/mL (≈ 0.345 µM)
Staphylococcus aureus [16]
  MIC: 32 µg/mL (≈ 22.1 µM)
Streptococcus agalactiae
  MIC50: 0.5 µg/mL (≈ 0.345 µM)
  MIC90: 0.5 µg/mL (≈ 0.345 µM)
Staphylococcus warneri [18]
  MIC50: 1 µg/mL (≈ 0.69 µM)
  MIC90: 2 µg/mL (≈ 1.38 µM)
Staphylococcus cohnii
  MIC50: 1 µg/mL (≈ 0.69 µM)
  MIC90: 2 µg/mL (≈ 1.38 µM)
